# Shown are actives, neighbours in structure and some others; about 2% of the full set was active somewhere.
# TROY NFkB inh – inhibitors of TROY-driven NF-kB signaling, primary screen, Q293 LMP1-TROYcd cells, NF-kB luciferase, uHTS | inhibition, % at 10 µM | Q293 LMP1-TROYcd NF-kB luciferase reporter, 4 h | 360,000 compounds, 0.98% hits;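 active = compounds whose plate-normalised and pattern-corrected inhibition of the luciferase reporter signal at the single screening dose is 50% or more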
# CaV13 ICDI inh – Primary screen for inhibitors of IQ motif and Ca2+-dependent inactivation inhibitor domain binding in CACNA1D, Förster resonance energy transfer in living cells, … | HEK cells, CFP/YFP FRET ICDI-IQ, plate reader, 10 min; percent FRET-ratio fall versus neutral wells | inhibition, % at 12.3 µM | 340,000 compounds, 0.098% hits | AID 743397;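 active = mean replicate inhibition of at least 30% and at least 1% of replicates passing that level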;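 note: 0% = median of the neutral control wells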
# LGR2 inh – inhibitors of bursicon-induced LGR2 CRE-luciferase signal, primary screen, cell-based, HEK293, CRE-luciferase reporter, bursicon stimulation | bursicon-stimulated, 4 h | AID 720647, 2013 | inhibition, % at 9.99 µM | 380,000 compounds, 0.35% hits | Drosophila bursicon receptor LGR2 (rickets);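 active = drop in luminescence signal, shown as inhibition above about 50% in the replicate tests, limit read from the data, passing the limit was not always enough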;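 note: agonist challenge used bursicon conditioned medium at about half maximal strength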
# Xi reactivation – activators of inactive X chromosome reactivation, primary screen, imaging, XiGFP fibroblasts, GFP high-content imaging, set 2; XiGFP mouse fibroblasts, % GFP-positive cells imaging, 3 d; cells co-treated with 5-aza-dC sensitizer; scaled so ellipticine positive control = 100%; activation, % at 7.58 µM; 360,000 compounds, 0.055% hits;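 active = mean normalized replicate activation at least 10% and every replicate at or above 10%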;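 note: 0% = median of on-plate neutral control wells and 100% = ellipticine 6 µM median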
#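 System: XiGFP fibroblasts, SV40-immortalized. Medium: DMEM plus 5-aza-dC sensitizer. Doses: single point. Timing: 3 d treatment, 15 min room-temperature fixation. Control set: ellipticine 6 µM.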
# TWEAK-Fn14 inh – inhibitors of TWEAK-Fn14 signaling, primary screen, luciferase reporter cells, uHTS; AID 1159606, 2016; TWEAK-stimulated Fn14 reporter cells, luciferase luminescence, 8 h; inhibition, % at 10 µM; 360,000 compounds, 2% hits; in the data active = inhibition above about 50%
# * hit, by the source's call; · = not tested or not shown.
SMILES,TROY NFkB inh,CaV13 ICDI inh,LGR2 inh,Xi reactivation,TWEAK-Fn14 inh
CCOC(=O)c1sc(NC(=O)c2ccc(CC)s2)nc1C,-51,-5,·,·,19
C=CCN1C(=O)S/C(=C/c2ccsc2)C1=O,-79,-6,·,·,-14
COC(=O)N1CCCc2cc(C)ccc21,2,-4,-45,0,-3
COc1ccc(/C=C2/SC(=S)NC2=O)cc1OCc1ccccc1,51*,-2,-8,0,-8
COc1cc(S(=O)(=O)NCc2ccncc2)c(OC)cc1Br,16,-5,16,0,14
CC(C)(C)c1ccc(-c2noc(CNC(=O)c3ccco3)n2)cc1,-3,-3,13,0,6
CNC[C@H]1Oc2ccc(NC(=O)CCC(F)(F)F)cc2CC(=O)N([C@@H](C)CO)C[C@H]1C,·,·,-12,-1,·
COC(=O)c1ccccc1-c1c2ccc(=N)cc-2oc2cc(N)ccc12,17,-13,12,2,53*
Cc1ccc(S(=O)(=O)N(C)C[C@@H]2OCCCC[C@H](C)Oc3ccc(NS(=O)(=O)c4cccs4)cc3C(=O)N([C@H](C)CO)C[C@H]2C)cc1,·,·,4,0,·
C[C@@H]1CN([C@H](C)CO)C(=O)c2cc(-c3ccc(C(=O)N(C)C)cc3)cnc2O[C@@H]1CN(C)C(=O)c1ccncc1,·,·,-2,-1,·
Cc1ccc(C)c(/C=N/n2cc(-c3ccccc3)[nH]c2=S)c1,53*,-20,-32,1,14
Cc1noc(C)c1NC(=O)Nc1ccc2c(c1)C(=O)N(C)[C@@H]1CC[C@@H](CC(=O)NCc3ccc(Cl)cc3)O[C@@H]1CO2,·,·,-4,0,·
CC1CC(C)(C)NC(=S)N1CCCC(=O)Nc1ccc(Cl)cc1 (configuration not stated),3,-2,21,0,29
O=C(CCCSc1nc2ccccc2[nH]1)N1CCN(c2ccc([N+](=O)[O-])cc2)CC1,37,·,·,·,50*
O=C(C[C@@H]1CC[C@H](NC(=O)C2CC2)[C@@H](CO)O1)NC1CCC1,·,·,-16,-1,·
CO[C@H]1CN(C)C(=O)c2cc(NC(=O)NC3CCCCC3)ccc2OC[C@@H](C)N(CCc2ccccc2)C[C@H]1C,·,·,-1,0,·
O=C(CN1C(=O)CCC1=O)Nc1nc(-c2nc3ccccc3s2)cs1,-6,-7,-54,0,83*
O=C(CCl)NC(Cc1ccccc1)c1ccccc1 (configuration not stated),-23,-2,15,0,53*
C[C@@H]1CN([C@@H](C)CO)C(=O)c2cc(-c3cccc(C(=O)N(C)C)c3)cnc2O[C@H]1CN(C)S(=O)(=O)c1cccc(F)c1,·,·,-1,1,·
Cc1ccc(N/C(N)=N/c2nc(CSc3nnc(N)s3)cc(=O)[nH]2)cc1,-2,-9,2,0,-3
COc1ccc2sc(-c3ccccc3OC)c(-c3ccc(OC)nc3)c2c1,-27,-3,-9,0,-6
COCC(=O)N1CC(=O)N2[C@H](CO)[C@H](c3ccc(C#CC4CCCCC4)cc3)[C@H]2C1,·,·,-5,0,·
C=CCn1c2ccccc2c2nnc(SCCCn3c(=O)[nH]c4ccccc43)nc21,68*,·,·,·,60*
C[C@@H]1CN([C@@H](C)CO)C(=O)Cc2cc(N(C)C)ccc2O[C@@H]1CN(C)C(=O)Nc1ccc2c(c1)OCO2,·,·,-15,-1,·
CCc1ccc(C(=O)NNC(=O)C2CC(=O)N(c3ccc4c(c3)OCCO4)C2)cc1 (configuration not stated),-1,-2,19,0,19
SMILES,TROY NFkB inh,CaV13 ICDI inh,LGR2 inh,Xi reactivation,TWEAK-Fn14 inh
COc1ccc(/C=C/c2nc3ccccc3c(=O)o2)cc1,83*,-14,90*,0,97*
CCS(=O)(=O)N1CCCCN2[C@H](CO)[C@@H](c3ccc(-c4cccc(C#N)c4)cc3)[C@@H]2C1,·,·,-2,0,·
O=C1C(Cl)=C(N2CCN(c3ccccc3[N+](=O)[O-])CC2)C(=O)c2ccccc21,41,-3,3,35*,39
CC(=O)c1cccc(OCCN2C(=O)NC(C)(C)C2=O)c1,58*,-4,·,·,44
Cc1cc(/C(N)=N/OC(=O)c2ccccc2Cl)no1,22,-21,84*,0,54*
COc1ccccc1C1C2=C(CC(C)(C)CC2=O)N(CC(=O)O)C2=C1C(=O)CC(C)(C)C2,9,36*,-5,0,12
CCOC(=O)N1CCN(C(=O)c2ccc(NS(C)(=O)=O)cc2)CC1,-2,-8,5,·,17
O=C(NCCc1ccccc1)c1coc(=O)c(Br)c1,7,-4,-39,0,78*
CO[C@@H]1CN(C)C(=O)c2ccc(NC(=O)c3cccc(F)c3)cc2OC[C@H](C)N(CC2CC2)C[C@@H]1C,·,·,21,0,·
O=C(N/N=C/c1ccc2cccc(OCc3ccccc3)c2n1)c1ccc(Br)cc1,14,·,·,·,66*
O=C(Nc1ccc(Br)cc1F)c1ccc2c(c1)OCCO2,33,-8,3,0,51*
O=C(O[C@@H]1OC2COC(=O)c3cc(O)c(O)c(O)c3-c3c(cc(O)c(O)c3O)C(=O)O[C@@H]([C@H]1O)[C@@H]2O)c1cc(O)c(O)c(O)c1,-20,·,·,·,75*
CN(CC(=O)Nc1ccc(Br)cc1)Cc1ccccc1,-17,-22,-48,0,-31
CCCC(=O)Nc1ccccc1NC(=O)CCC,3,-3,·,·,8
CC1=NOC(=O)/C1=C\c1ccc(-c2ccc(Cl)c(C(=O)O)c2)o1,20,-3,-23,0,-18
CCc1ccc(/C=C2\SC(N3CCCC3)=NC2=O)cc1,58*,·,-27,0,41
COc1ccc(NC(=O)c2cc3ccccn3n2)cc1,-5,-5,27,0,63*
C[C@@H]1CN([C@@H](C)CO)C(=O)c2cc(-c3cncnc3)cnc2O[C@@H]1CN(C)C(=O)Cc1ccccc1,·,·,6,0,·
CC(C)c1nnc(NC(=O)c2ccc3c(c2)OCO3)s1,48,-2,74*,0,73*
S=C(Nc1ccc(Cl)cc1)c1nc2ccccc2s1,-45,-2,·,·,1
O=C(CNS(=O)(=O)Cc1ccccc1)NNc1ccccc1,56*,-8,-9,0,3
COc1ccc(C(=O)/C=C/C(=O)N(CC(=O)NC2CCCCC2)Cc2cccs2)c(O)c1,42,-20,·,0,82*
Cc1ccc(C(=O)c2oc3ccccc3c2NC(=O)c2cc(-c3cc(C)ccc3O)n[nH]2)cc1,1,-1,-7,9,-22
OC(CN1CCCCC1)Cn1c2ccccc2c2ccccc21 (configuration not stated),-7,-18,-13,0,-2

# Screening results as filed in PubChem.
